Experimental findings from ChEMBL document CHEMBL5042469, “Unique Molecular Interaction with the Histone Deacetylase 6 Catalytic Tunnel: Crystallographic and Biological Characterization of a Model Chemotype” (J Med Chem, 2021) are described below.

Calls of active or inactive are those of the source. No cut-off for these calls is given here.

Series [1] is described as follows: Stability in mouse plasma measured assessed as compound remaining after 60 mins. Type of series: ADME, cell-free. The settings on record: read-out: Stability.
Series [2] can be described thus: Stability in human whole blood assessed as compound remaining measured after 60 mins. The settings on record: read-out: Stability. Type of series: ADME, tissue-based.
Series [3] can be described thus: Stability in human whole blood assessed as compound remaining measured after 30 mins. Type of series: ADME, tissue-based. The settings on record: read-out: Stability.
A further series deals with Histone deacetylase 7 (Homo sapiens, UniProt Q8WUI4). The series is described as follows: Inhibition of full length human HDAC7 using FAM-labeled acetylated peptide as substrate by electrophoretic mobility shift assay. The method, boiled down:
(§1)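 Full-length human HDAC isoform enzymatic assay by electrophoretic mobility shift, using a FAM-labelled acetylated peptide substrate. […] Values are the mean of duplicate experiments with 95% confidence intervals.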

Series [4] is described as follows: Stability in mouse plasma assessed as compound remaining measured after 15 mins. Type of series: ADME, cell-free. The settings on record: read-out: Stability.
Series [5] deals with MV4-11. The series is described as follows: Induction of ROS generation in human MV4-11 cells at 10 uM measured over 4 hrs by DCFDA staning based spectrophotometric analysis. Type of series: functional, cell-based. In outline:
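MV4-11 cells were washed once in PBS and loaded with DCFDA (33 μM) for 30 min at 37 °C in the dark. Cells were then washed, resuspended in supplemental buffer and dosed with compound. Fluorescence (Ex/Em 485/535) was followed for up to 4 h against a DMSO control.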

Series [6] deals with MV4-11. The series is described as follows: Induction of apoptosis in human MV4-11 cells assessed as viable cells at 2 uM incubated for 15 mins by Annexin-V/FITC staining based FACS analysis (reference value: 35.53%). Type of series: functional. The settings on record: MV4-11, 0.25 h, read-out: Activity. The method, boiled down:
(§2)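 MV4-11 cells were dosed, then washed twice in cold PBS and resuspended in binding buffer at 1×10^6 cells/mL. Cells were stained with FITC-annexin V and propidium iodide for 15 min in the dark, diluted with binding buffer and analysed by flow cytometry within 1 h. Quadrants: LL viable, LR early apoptotic, UR late apoptotic. Duplicate experiments averaged; DMSO control.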

The subject of series [7] is MV4-11. The series is described as follows: Induction of apoptosis in human MV4-11 cells assessed as early apoptotic cells at 2 uM incubated for 15 mins by Annexin-V/FITC staining based FACS analysis (reference value: 0.70%). Type of series: functional. The settings on record: 0.25 h. The method, boiled down: as §2
Series [8] has as its system MV4-11. The series is described as follows: Induction of apoptosis in human MV4-11 cells assessed as viable cells at 1 uM incubated for 15 mins by Annexin-V/FITC staining based FACS analysis (reference value: 35.53%). Type of series: functional. The settings on record: MV4-11, 0.25 h, read-out: Activity. In outline:
as §2

Series [9] deals with T1, Protein deacetylase HDAC6 (Homo sapiens) (UniProt Q9UBN7).
T1 sequence (whole entry): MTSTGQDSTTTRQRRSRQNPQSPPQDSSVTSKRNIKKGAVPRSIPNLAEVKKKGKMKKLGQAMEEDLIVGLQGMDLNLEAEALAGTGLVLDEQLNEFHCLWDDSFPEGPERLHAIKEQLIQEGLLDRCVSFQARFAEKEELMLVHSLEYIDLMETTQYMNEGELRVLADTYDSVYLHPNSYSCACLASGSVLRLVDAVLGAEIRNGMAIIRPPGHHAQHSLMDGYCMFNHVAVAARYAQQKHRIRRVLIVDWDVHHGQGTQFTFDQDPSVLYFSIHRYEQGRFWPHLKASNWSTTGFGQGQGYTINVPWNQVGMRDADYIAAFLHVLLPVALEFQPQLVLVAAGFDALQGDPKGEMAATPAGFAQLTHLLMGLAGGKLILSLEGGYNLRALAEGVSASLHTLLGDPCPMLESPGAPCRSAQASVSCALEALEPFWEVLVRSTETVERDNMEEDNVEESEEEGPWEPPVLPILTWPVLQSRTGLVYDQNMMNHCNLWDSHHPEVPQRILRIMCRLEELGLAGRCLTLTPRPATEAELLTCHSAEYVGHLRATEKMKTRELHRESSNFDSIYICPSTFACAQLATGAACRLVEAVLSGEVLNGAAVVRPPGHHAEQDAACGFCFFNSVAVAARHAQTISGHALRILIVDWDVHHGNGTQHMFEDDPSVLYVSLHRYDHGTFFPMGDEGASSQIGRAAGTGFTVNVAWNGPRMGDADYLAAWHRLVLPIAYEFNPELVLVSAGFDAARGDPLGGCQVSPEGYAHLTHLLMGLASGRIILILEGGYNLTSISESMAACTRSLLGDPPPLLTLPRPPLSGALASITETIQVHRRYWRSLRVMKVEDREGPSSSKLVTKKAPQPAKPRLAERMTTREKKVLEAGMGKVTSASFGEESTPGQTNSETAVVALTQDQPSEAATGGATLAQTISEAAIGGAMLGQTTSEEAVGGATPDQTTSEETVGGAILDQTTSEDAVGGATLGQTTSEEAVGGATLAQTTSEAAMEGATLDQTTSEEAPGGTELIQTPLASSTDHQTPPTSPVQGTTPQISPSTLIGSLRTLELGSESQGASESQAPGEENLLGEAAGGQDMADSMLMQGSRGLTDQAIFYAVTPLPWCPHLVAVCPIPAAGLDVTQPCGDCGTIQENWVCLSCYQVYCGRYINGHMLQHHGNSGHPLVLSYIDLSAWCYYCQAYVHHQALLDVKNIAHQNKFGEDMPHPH
The series is described as follows: Binding affinity to human HDAC6 assessed as residence time by two-step reversible inhibition model.

The next series has as its target Histone deacetylase 4 (Homo sapiens, UniProt P56524). The series is described as follows: Inhibition of full length human HDAC4 using FAM-labeled acetylated peptide as substrate by electrophoretic mobility shift assay. The method, boiled down:
as §1

A further series deals with Histone deacetylase 5 (Homo sapiens, UniProt Q9UQL6). The series is described as follows: Inhibition of full length human HDAC5 using FAM-labeled acetylated peptide as substrate by electrophoretic mobility shift assay. In outline:
as §1

Series [10] is described as follows: Half life in mouse plasma incubated for 1 hr. Type of series: ADME, cell-free. In outline:
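Compound was incubated in mouse plasma or in pooled human whole blood. […] Triplicate studies, averaged.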

In series [11] the test system is MV4-11. The series is described as follows: Induction of apoptosis in human MV4-11 cells assessed as late apoptotic cells at 0.25 uM incubated for 15 mins by Annexin-V/FITC staining based FACS analysis (reference value: 4.36%). Type of series: functional. In outline:
as §2

Series [12] relates to MV4-11. The series is described as follows: Induction of apoptosis in human MV4-11 cells assessed as early apoptotic cells at 1 uM incubated for 15 mins by Annexin-V/FITC staining based FACS analysis (reference value: 7.28%). Type of series: functional. The settings on record: 0.25 h. The method, boiled down: as §2
Series [13] concerns MV4-11. The series is described as follows: Induction of apoptosis in human MV4-11 cells assessed as viable cells at 1 uM incubated for 15 mins by Annexin-V/FITC staining based FACS analysis (reference value: 84.58%). Type of series: functional. The settings on record: MV4-11, 0.25 h, read-out: Activity. In outline: as §2
The subject of series [14] is MV4-11. The series is described as follows: Induction of apoptosis in human MV4-11 cells assessed as early apoptotic cells at 0.25 uM incubated for 15 mins by Annexin-V/FITC staining based FACS analysis (reference value: 7.28%). Type of series: functional. In outline: as §2
Series [15] concerns MV4-11. The series is described as follows: Induction of apoptosis in human MV4-11 cells assessed as viable cells at 2 uM incubated for 15 mins by Annexin-V/FITC staining based FACS analysis (reference value: 84.58%). Type of series: functional. The settings on record: MV4-11, 0.25 h, read-out: Activity. The method, boiled down:
as §2

The test system of series [16] is MV4-11. The series is described as follows: Induction of apoptosis in human MV4-11 cells assessed as viable cells at 4 uM incubated for 15 mins by Annexin-V/FITC staining based FACS analysis (reference value: 84.58%). Type of series: functional. The settings on record: MV4-11, 0.25 h, read-out: Activity. In outline:
as §2

Series [17] deals with MV4-11. The series is described as follows: Induction of apoptosis in human MV4-11 cells assessed as early apoptotic cells at 0.50 uM incubated for 15 mins by Annexin-V/FITC staining based FACS analysis (reference value: 7.28%). Type of series: functional. The settings on record: dose 0.5 µM, 0.25 h. In outline: as §2

Histone deacetylase 7, sequence (Q8WUI4 whole entry, canonical isoform): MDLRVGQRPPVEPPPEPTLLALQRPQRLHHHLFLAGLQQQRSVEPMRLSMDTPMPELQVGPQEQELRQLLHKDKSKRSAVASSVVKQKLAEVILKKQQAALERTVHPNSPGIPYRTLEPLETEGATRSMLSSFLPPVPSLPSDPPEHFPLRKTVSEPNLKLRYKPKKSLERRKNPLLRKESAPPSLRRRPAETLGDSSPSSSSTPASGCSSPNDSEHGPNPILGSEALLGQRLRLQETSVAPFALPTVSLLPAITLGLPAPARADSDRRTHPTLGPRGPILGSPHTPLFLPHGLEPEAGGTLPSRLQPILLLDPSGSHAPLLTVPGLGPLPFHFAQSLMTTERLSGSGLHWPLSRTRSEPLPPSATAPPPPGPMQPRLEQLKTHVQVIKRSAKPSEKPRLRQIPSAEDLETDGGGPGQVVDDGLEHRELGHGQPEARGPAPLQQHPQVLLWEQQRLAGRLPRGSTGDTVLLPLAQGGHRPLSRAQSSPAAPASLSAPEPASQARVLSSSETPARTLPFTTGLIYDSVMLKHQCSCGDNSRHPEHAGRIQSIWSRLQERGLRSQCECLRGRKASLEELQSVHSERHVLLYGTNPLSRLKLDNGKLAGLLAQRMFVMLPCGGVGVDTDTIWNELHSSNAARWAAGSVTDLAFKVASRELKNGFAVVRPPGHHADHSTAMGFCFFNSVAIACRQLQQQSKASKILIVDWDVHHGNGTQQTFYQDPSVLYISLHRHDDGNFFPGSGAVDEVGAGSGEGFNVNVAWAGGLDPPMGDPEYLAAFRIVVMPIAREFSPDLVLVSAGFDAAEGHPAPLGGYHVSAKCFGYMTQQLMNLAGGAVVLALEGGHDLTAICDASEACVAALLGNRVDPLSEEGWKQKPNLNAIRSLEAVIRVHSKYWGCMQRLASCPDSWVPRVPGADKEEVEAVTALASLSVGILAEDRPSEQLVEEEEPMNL
Histone deacetylase 4, sequence (P56524 whole entry): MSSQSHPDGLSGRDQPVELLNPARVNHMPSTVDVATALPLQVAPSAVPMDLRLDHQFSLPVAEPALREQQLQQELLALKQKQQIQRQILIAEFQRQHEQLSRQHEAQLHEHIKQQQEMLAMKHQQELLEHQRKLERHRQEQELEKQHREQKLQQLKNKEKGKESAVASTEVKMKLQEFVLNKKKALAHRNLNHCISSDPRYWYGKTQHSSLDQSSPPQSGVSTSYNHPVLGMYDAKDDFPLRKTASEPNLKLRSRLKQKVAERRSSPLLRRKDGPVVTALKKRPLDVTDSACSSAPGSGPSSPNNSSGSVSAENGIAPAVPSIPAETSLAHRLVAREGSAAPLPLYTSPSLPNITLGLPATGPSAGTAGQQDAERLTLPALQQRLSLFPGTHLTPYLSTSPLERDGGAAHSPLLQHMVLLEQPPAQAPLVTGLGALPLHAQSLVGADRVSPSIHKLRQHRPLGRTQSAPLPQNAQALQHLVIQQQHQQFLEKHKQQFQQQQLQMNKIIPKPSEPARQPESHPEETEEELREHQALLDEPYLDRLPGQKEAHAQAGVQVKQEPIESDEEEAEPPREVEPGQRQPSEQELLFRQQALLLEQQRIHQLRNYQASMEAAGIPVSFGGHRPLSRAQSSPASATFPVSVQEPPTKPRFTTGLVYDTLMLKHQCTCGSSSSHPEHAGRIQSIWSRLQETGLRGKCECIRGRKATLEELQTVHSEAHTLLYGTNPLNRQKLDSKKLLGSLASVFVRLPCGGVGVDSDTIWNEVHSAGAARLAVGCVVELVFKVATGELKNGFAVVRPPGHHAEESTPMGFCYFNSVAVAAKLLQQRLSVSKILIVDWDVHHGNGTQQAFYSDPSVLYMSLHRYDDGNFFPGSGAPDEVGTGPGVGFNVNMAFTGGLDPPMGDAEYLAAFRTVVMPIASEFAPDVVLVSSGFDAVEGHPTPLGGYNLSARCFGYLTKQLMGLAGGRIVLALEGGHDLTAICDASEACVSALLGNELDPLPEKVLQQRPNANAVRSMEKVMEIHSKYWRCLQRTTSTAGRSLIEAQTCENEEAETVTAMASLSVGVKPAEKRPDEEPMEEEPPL
Histone deacetylase 5, sequence (Q9UQL6 whole entry): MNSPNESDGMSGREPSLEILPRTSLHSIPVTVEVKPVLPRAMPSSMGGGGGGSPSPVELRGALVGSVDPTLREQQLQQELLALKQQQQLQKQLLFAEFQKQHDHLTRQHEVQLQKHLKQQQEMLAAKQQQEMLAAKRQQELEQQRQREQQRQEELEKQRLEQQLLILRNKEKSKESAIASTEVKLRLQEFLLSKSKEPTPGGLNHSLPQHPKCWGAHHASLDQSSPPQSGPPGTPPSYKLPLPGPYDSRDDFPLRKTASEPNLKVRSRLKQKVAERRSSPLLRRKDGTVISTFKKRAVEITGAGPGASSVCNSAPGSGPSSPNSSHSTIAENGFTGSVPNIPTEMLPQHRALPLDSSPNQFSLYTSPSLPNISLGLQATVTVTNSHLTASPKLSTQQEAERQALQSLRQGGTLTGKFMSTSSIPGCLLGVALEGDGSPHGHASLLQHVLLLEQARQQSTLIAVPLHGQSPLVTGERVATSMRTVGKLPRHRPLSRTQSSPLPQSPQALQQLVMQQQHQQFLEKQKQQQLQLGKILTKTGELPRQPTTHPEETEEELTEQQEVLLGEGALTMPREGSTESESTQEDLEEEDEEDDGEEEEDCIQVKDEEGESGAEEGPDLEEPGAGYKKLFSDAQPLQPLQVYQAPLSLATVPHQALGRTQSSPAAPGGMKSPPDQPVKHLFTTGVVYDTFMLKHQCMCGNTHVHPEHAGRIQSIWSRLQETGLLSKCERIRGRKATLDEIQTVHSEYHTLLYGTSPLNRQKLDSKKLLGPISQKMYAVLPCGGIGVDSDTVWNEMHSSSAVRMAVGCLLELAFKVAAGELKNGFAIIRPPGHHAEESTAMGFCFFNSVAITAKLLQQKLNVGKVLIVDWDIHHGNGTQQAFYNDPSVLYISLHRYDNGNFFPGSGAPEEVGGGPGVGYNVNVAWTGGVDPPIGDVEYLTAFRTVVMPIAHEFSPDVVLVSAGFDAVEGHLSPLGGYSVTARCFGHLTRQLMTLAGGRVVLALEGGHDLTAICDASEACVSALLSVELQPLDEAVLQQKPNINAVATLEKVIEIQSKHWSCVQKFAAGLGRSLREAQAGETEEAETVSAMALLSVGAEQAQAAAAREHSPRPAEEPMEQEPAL

For `O=C(NO)c1ccc(CN(Cc2cccnc2)S(=O)(=O)c2cc(F)c(F)c(F)c2F)cc1`, the results for the remaining at 1 h in [1] and in series [2] were 68% and 68.9%, respectively. Besides, the remaining at 0.5 h in [3] came out at 80.8%. Further, the IC50 on Histone deacetylase 7 was 7.29 µM; on Histone deacetylase 4, above 10 µM; at Histone deacetylase 5, 8.65 µM. Besides, the remaining at 0.25 h in series [4] stood at 88.1%. Moreover, the outcome in the series on MV4-11 [5] was Active. Further, in the series with MV4-11 [6], the viability at 2 µM turned out to be 9.59%. Also, in the series with MV4-11 [7], the Activity was found to be 2.45%. In the series on MV4-11 [8], the viability at 1 µM was 17.1%. In addition, in series [9], the TIME was 2.37 h. Also, in [10], the t1/2 turned out to be 1.83 h.

For the compound `O=C(CCCCCCNC(=O)c1cnc(N(c2ccccc2)c2ccccc2Cl)nc1)NO` [CITARINOSTAT], the Activity in the series with MV4-11 [11] stood at 4.65%; in the series with MV4-11 [12], 16.25%; in the series with MV4-11 [14] it was 7.93%; with MV4-11 [17], 10.02%. For the same compound, the viability at 1 µM in the series with MV4-11 [13] was 68.4%. Also, the viability at 2 µM with MV4-11 [15] was 42.4%. The viability at 4 µM in the series with MV4-11 [16] was determined as 40.9%.
